Results as given in ChEMBL document CHEMBL3124904, “Second-generation derivatives of the eukaryotic translation initiation inhibitor pateamine A targeting eIF4A as potential anticancer agents” (Bioorg Med Chem, 2014).
pIC50: −log10 of the molar value. Calls of active or inactive are those of the source. The calls are words filed in the database; no cut-off is given here.

Legend:
Jurkat [1] = test: Immunosuppressive activity in human Jurkat T cells assessed as inhibition of IL-2 transcription; assay type: functional, cell-based
HaCaT = test: Antiproliferative activity against human HaCaT cells assessed as DNA synthesis level after 24 hrs by thymidine incorporation assay; assay type: functional, cell-based
Outline: (§1)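 Cells kept at 37 °C, 5% CO2 with penicillin-streptomycin and 10% FBS. Adherent lines seeded at 2000 cells/well and left to recover overnight; Jurkat seeded at 5000 cells/well with no recovery period. Compound added in DMSO (0.1% final, vehicle-only control) at 0.001–100 nM over 10 wells. DNA synthesis read out after 24 h. Mean IC50 from at least 3 independent assays.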

RKO = test: Antiproliferative activity against human RKO cells assessed as DNA synthesis level after 24 hrs by thymidine incorporation assay; assay type: functional, cell-based; outline: as §1
HeLa [2] = test: Antiproliferative activity against human HeLa cells assessed as DNA synthesis level after 24 hrs by thymidine incorporation assay; assay type: functional, cell-based; outline: as §1
Oryctolagus cuniculus [3] = species: Oryctolagus cuniculus; test: Inhibition of cap-independent HCV-IRES-induced translation in rabbit reticulocyte lysate at 500 nM after 1.5 hrs by luciferase reporter gene assay; assay type: functional
Outline: (§2)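 Capped bicistronic reporter mRNA: cap-dependent firefly luciferase first cistron, HCV IRES-driven Renilla second cistron. Transcribed in vitro with SP6 from the BamHI-linearised plasmid. 200 ng RNA translated in rabbit reticulocyte lysate with 70 mM KCl, 2 mM DTT, RNasin and compound in DMSO (5% v/v final), 30 °C for 1.5 h. Dual luciferase readout. Duplicates, 4 independent assays, mean IC50 by curve fit.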

[4] = Binding affinity to eIF4A1/2 in rabbit reticulocyte lysate assessed as inhibition of cap-dependent translation after 1.5 hrs by dual luciferase reporter gene assay; design: species or system Oryctolagus cuniculus; outline: as §2
[5] = Antiproliferative activity against human Jurkat T cells after 72 hrs by MTT assay; assay type: functional, cell-based
Outline: (§3)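 HeLa and SK-MEL2 grown in DMEM, Jurkat in RPMI 1640, each with 10% FBS and penicillin-streptomycin, at 37 °C and 5% CO2. Adherent cells seeded at 2000/well and left to recover overnight; Jurkat seeded at 5000/well with no recovery. Compound added in DMSO (0.1% final), then 72 h incubation and MTT readout.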

SK-MEL-2 [6] = test: Antiproliferative activity against human SK-MEL-2 cells after 72 hrs by MTT assay in presence of 10% FBS; assay type: functional, cell-based; details: SK-MEL-2, 72 h; outline: as §3
HeLa [7] = test: Antiproliferative activity against human HeLa cells after 72 hrs by MTT assay; assay type: functional, cell-based; outline: as §3
Oryctolagus cuniculus [8] = species: Oryctolagus cuniculus; test: Binding affinity to eIF4A1/2 in rabbit reticulocyte lysate assessed as inhibition of cap-dependent translation up to 500 nM after 1.5 hrs by dual luciferase reporter gene assay; outline: as §2
Jurkat [9] = test: Antiproliferative activity against human Jurkat T cells up to 10^4 nM after 72 hrs by MTT assay; assay type: functional, cell-based; outline: as §3
SK-MEL-2 [10] = test: Antiproliferative activity against human SK-MEL-2 cells up to 10^4 nM after 72 hrs by MTT assay in presence of 10% FBS; assay type: functional, cell-based; outline: as §3
HeLa [11] = test: Antiproliferative activity against human HeLa cells up to 500 nM after 72 hrs by MTT assay; assay type: functional, cell-based; outline: as §3
[12] = Antiproliferative activity against BAEC assessed as DNA synthesis level after 24 hrs by thymidine incorporation assay; details: Bos taurus; outline: as §1
[13] = Antiproliferative activity against human Jurkat T cells assessed as DNA synthesis level after 24 hrs by thymidine incorporation assay; assay type: functional, cell-based; outline: as §1

Structure (SMILES)	pIC50 (Jurkat [1])	inhibition (Oryctolagus cuniculus [3])	Activity (Jurkat [9])	Activity (SK-MEL-2 [10])	Activity (HeLa [11])	further results
CC(/C=C/C(C)=C/[C@@H]1Cc2nc(cs2)[C@@H](C)C[C@@H](NC(=O)C(F)(F)F)CC(=O)O[C@@H](C)C/C(C)=C/C=C\C(=O)O1)=C\CN(C)C	6.52	–	–	–	–	pIC50 (HaCaT): < 7.00; pIC50 (RKO): < 7.00; pIC50 (HeLa [2]): < 7.00
CC(/C=C/C=C/CO)=C\[C@@H]1Cc2nc(cs2)CCCCC(=O)O[C@@H](C)C/C(C)=C/C=C\C(=O)O1	–	inactive	–	–	–	pIC50 [4]: < 6.30; pIC50 [5]: < 5.00; pIC50 (SK-MEL-2 [6]): < 5.30; pIC50 (HeLa [7]): < 5.30
COCCC/C=C/C(C)=C/[C@@H]1Cc2nc(cs2)CCCCC(=O)O[C@@H](C)C/C(C)=C/C=C\C(=O)O1	–	inactive	inactive	inactive	inactive	inhibition (Oryctolagus cuniculus [8]): inactive
CC(/C=C/C(C)=C/[C@@H]1Cc2nc(cs2)CCCCC(=O)O[C@@H](C)C/C(C)=C/C#CC(=O)O1)=C\CN(C)C	–	inactive	inactive	inactive	inactive	inhibition (Oryctolagus cuniculus [8]): inactive
CC(/C=C/C(C)=C/[C@@H]1Cc2nc(cs2)CCCCC(=O)O[C@@H](C)C/C(C)=C/C#CC(=O)O1)=C\CN1CCOCC1	–	inactive	inactive	–	inactive	pIC50 (SK-MEL-2 [6]): < 5.30
CC(/C=C/CCCO)=C\[C@@H]1Cc2nc(cs2)[C@@H](C)C[C@@H](NC(=O)OC(C)(C)C)CC(=O)O[C@@H](C)C/C(C)=C/C#CC(=O)O1	6.47	–	–	–	–	pIC50 [12]: < 7.70; pIC50 (HaCaT): < 7.00; pIC50 (RKO): < 7.00; pIC50 (HeLa [2]): < 7.00
CC(/C=C/C(C)=C/[C@@H]1Cc2nc(cs2)[C@@H](C)C[C@@H](N)CC(=O)O[C@@H](C)C/C(C)=C/C=C\C(=O)O1)=C\CN(C)C [PATEAMINE A]	8.40	–	–	–	–	pIC50 [12]: 9.30; pIC50 [13]: 9.22; pIC50 (HaCaT): 9.38; pIC50 (RKO): 9.42; pIC50 (HeLa [2]): 9.14
COC/C=C/C=C/C(C)=C/[C@@H]1Cc2nc(cs2)CCCCC(=O)O[C@@H](C)C/C(C)=C/C#CC(=O)O1	–	inactive	inactive	inactive	inactive	–
COC/C=C/C=C/C(C)=C/[C@@H]1Cc2nc(cs2)CCCCC(=O)O[C@@H](C)C/C(C)=C/C=C\C(=O)O1	–	inactive	inactive	–	inactive	inhibition (Oryctolagus cuniculus [8]): inactive; pIC50 (SK-MEL-2 [6]): < 5.30
CC(/C=C/C(C)=C/[C@@H]1Cc2nc(cs2)CCCCC(=O)O[C@@H](C)C/C(C)=C/C#CC(=O)O1)=C\CN1CCCC1	–	–	inactive	inactive	inactive	–
C/C(Br)=C\[C@@H]1Cc2nc(cs2)CCCCC(=O)O[C@@H](C)C/C(C)=C/C=CC(=O)O1	–	–	inactive	inactive	inactive	–
COCCC/C=C/C(C)=C/[C@@H]1Cc2nc(cs2)[C@@H](C)C[C@@H](NC(=O)OC(C)(C)C)CC(=O)O[C@@H](C)C/C(C)=C/C=C\C(=O)O1	< 6.00	–	–	–	–	–
